# Assay results from ChEMBL document CHEMBL5058577, “EUbOPEN Chemogenomics Library 2 (Multiplex)” (2022).
# System: HEK-293T
# Test: Multiplex assay against HEK293T
# Format: toxicity, cell-based
# Conditions: human
# Outline: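 Imaging took place on a CQ1 microscope at 37°C and 5% CO2 once compound had been added to live cells stained at seeding with Hoechst33342, BioTracker Green Microtubule Cytoskeleton Dye, MitoTracker Red and Annexin V Alexa Fluor 680. CellPathfinder machine-learning gating classed cells as Hoechst high-intensity objects or normal cells, classed normal cells as having healthy, pyknosed or fragmented nuclei, and classed pyknosed cells as mitotic or apoptotic. Tubulin, mitochondrial-mass and membrane-permeability phenotypes are per cents of the healthy-nucleus cells.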
# [1] = 12 h, 1 µM, compound concentration 1 uM, replicate 1
# [2] = 12 h, 1 µM, compound concentration 1 uM, replicate 2
# [3] = 12 h, 10 µM, compound concentration 10 uM, replicate 1
# [4] = 12 h, 10 µM, compound concentration 10 uM, replicate 2
# [5] = 24 h, 1 µM, compound concentration 1 uM, replicate 1
# [6] = 24 h, 1 µM, compound concentration 1 uM, replicate 2
# [7] = 24 h, 10 µM, compound concentration 10 uM, replicate 1
# [8] = 24 h, 10 µM, compound concentration 10 uM, replicate 2
# [9] = 48 h, 1 µM, compound concentration 1 uM, replicate 1
# [10] = 48 h, 1 µM, compound concentration 1 uM, replicate 2
# [11] = 48 h, 10 µM, compound concentration 10 uM, replicate 1
# [12] = 48 h, 10 µM, compound concentration 10 uM, replicate 2
smiles,measurement,setting,value
COc1cccc2c1c(NS(=O)(=O)c1ccc(Cl)s1)nn2Cc1cccc(CNC(=O)C(C)(C)O)c1,Population Apoptotic (%),[1],31%
same,Population Fragmented Nuclei (%),[1],6%
same,Population Healthy Nuclei (%),[1],82%
same,Population Hoechst High Intensity Objects (%),[1],6%
same,Population Membrane Permeable-Phenotype (%),[1],0%
same,Population Mitochondria Different-Phenotype (%),[1],39%
same,Population Mitotic Cells (%),[1],68%
same,Population Normal (%),[1],93%
same,Population Pyknosed Nuclei (%),[1],10%
same,Population Tubulin-Different-Phenotype (%),[1],26%
same,Total Cell Count,[1],469
same,Population Apoptotic (%),[2],34%
same,Population Fragmented Nuclei (%),[2],7%
same,Population Healthy Nuclei (%),[2],77%
same,Population Hoechst High Intensity Objects (%),[2],10%
same,Population Mitochondria Different-Phenotype (%),[2],52%
same,Population Mitotic Cells (%),[2],65%
same,Population Normal (%),[2],89%
same,Population Pyknosed Nuclei (%),[2],15%
same,Population Tubulin-Different-Phenotype (%),[2],23%
same,Total Cell Count,[2],315
same,Population Apoptotic (%),[3],42%
same,Population Fragmented Nuclei (%),[3],6%
same,Population Healthy Nuclei (%),[3],80%
same,Population Hoechst High Intensity Objects (%),[3],7%
same,Population Membrane Permeable-Phenotype (%),[3],0%
same,Population Mitochondria Different-Phenotype (%),[3],51%
same,Population Mitotic Cells (%),[3],57%
same,Population Normal (%),[3],92%
same,Population Pyknosed Nuclei (%),[3],12%
same,Population Tubulin-Different-Phenotype (%),[3],38%
same,Total Cell Count,[3],356
same,Population Apoptotic (%),[4],35%
same,Population Fragmented Nuclei (%),[4],5%
same,Population Healthy Nuclei (%),[4],78%
same,Population Hoechst High Intensity Objects (%),[4],11%
same,Population Mitochondria Different-Phenotype (%),[4],69%
same,Population Mitotic Cells (%),[4],65%
same,Population Normal (%),[4],88%
same,Population Pyknosed Nuclei (%),[4],16%
same,Population Tubulin-Different-Phenotype (%),[4],33%
same,Total Cell Count,[4],280
same,Population Apoptotic (%),[5],26%
same,Population Fragmented Nuclei (%),[5],7%
same,Population Healthy Nuclei (%),[5],81%
same,Population Hoechst High Intensity Objects (%),[5],2%
same,Population Membrane Permeable-Phenotype (%),[5],0%
same,Population Mitochondria Different-Phenotype (%),[5],22%
same,Population Mitotic Cells (%),[5],73%
same,Population Normal (%),[5],97%
same,Population Pyknosed Nuclei (%),[5],11%
same,Population Tubulin-Different-Phenotype (%),[5],17%
same,Total Cell Count,[5],617
same,Population Apoptotic (%),[6],44%
same,Population Fragmented Nuclei (%),[6],6%
same,Population Healthy Nuclei (%),[6],84%
same,Population Hoechst High Intensity Objects (%),[6],7%
same,Population Mitochondria Different-Phenotype (%),[6],37%
same,Population Mitotic Cells (%),[6],55%
same,Population Normal (%),[6],92%
same,Population Pyknosed Nuclei (%),[6],8%
same,Population Tubulin-Different-Phenotype (%),[6],15%
same,Total Cell Count,[6],357
same,Population Apoptotic (%),[7],40%
same,Population Fragmented Nuclei (%),[7],10%
same,Population Healthy Nuclei (%),[7],73%
same,Population Hoechst High Intensity Objects (%),[7],5%
same,Population Membrane Permeable-Phenotype (%),[7],0%
same,Population Mitochondria Different-Phenotype (%),[7],34%
same,Population Mitotic Cells (%),[7],60%
same,Population Normal (%),[7],94%
same,Population Pyknosed Nuclei (%),[7],16%
same,Population Tubulin-Different-Phenotype (%),[7],23%
same,Total Cell Count,[7],462
same,Population Fragmented Nuclei (%),[8],9%
same,Population Healthy Nuclei (%),[8],77%
same,Population Mitochondria Different-Phenotype (%),[8],46%
same,Population Pyknosed Nuclei (%),[8],12%
same,Population Tubulin-Different-Phenotype (%),[8],22%
same,Total Cell Count,[8],384
same,Population Apoptotic (%),[9],16%
same,Population Fragmented Nuclei (%),[9],10%
same,Population Healthy Nuclei (%),[9],83%
same,Population Hoechst High Intensity Objects (%),[9],2%
same,Population Membrane Permeable-Phenotype (%),[9],0%
same,Population Mitochondria Different-Phenotype (%),[9],18%
same,Population Mitotic Cells (%),[9],83%
same,Population Normal (%),[9],97%
same,Population Pyknosed Nuclei (%),[9],6%
same,Population Tubulin-Different-Phenotype (%),[9],11%
same,Total Cell Count,[9],1062
same,Population Apoptotic (%),[10],28%
same,Population Fragmented Nuclei (%),[10],11%
same,Population Membrane Permeable-Phenotype (%),[10],2%
same,Population Mitochondria Different-Phenotype (%),[10],21%
same,Population Mitotic Cells (%),[10],71%
same,Population Pyknosed Nuclei (%),[10],4%
same,Population Tubulin-Different-Phenotype (%),[10],10%
same,Total Cell Count,[10],591
same,Population Apoptotic (%),[11],26%
same,Population Fragmented Nuclei (%),[11],16%
same,Population Healthy Nuclei (%),[11],72%
same,Population Hoechst High Intensity Objects (%),[11],4%
same,Population Membrane Permeable-Phenotype (%),[11],0%
same,Population Mitochondria Different-Phenotype (%),[11],25%
same,Population Mitotic Cells (%),[11],73%
same,Population Normal (%),[11],95%
same,Population Pyknosed Nuclei (%),[11],10%
same,Population Tubulin-Different-Phenotype (%),[11],16%
same,Total Cell Count,[11],646
same,Population Apoptotic (%),[12],35%
same,Population Fragmented Nuclei (%),[12],8%
same,Population Healthy Nuclei (%),[12],83%
same,Population Mitochondria Different-Phenotype (%),[12],27%
same,Population Mitotic Cells (%),[12],65%
same,Population Pyknosed Nuclei (%),[12],7%
same,Population Tubulin-Different-Phenotype (%),[12],12%
same,Total Cell Count,[12],550
